Source: ChEMBL document CHEMBL3774321, “Systematic diversification of benzylidene heterocycles yields novel inhibitor scaffolds selective for Dyrk1A, Clk1 and CK2” (Eur J Med Chem, 2016)

Columns and labels:
[1] = target: T1, Dual specificity tyrosine-phosphorylation-regulated kinase 1A (Homo sapiens, UniProt Q13627); experiment: Inhibition of recombinant human N-terminal His6-tagged DYRK1A catalytic domain expressed in Escherichia coli BL21(DE3) cells using KKISGRLSPIMTEQ-NH2 as substrate incubated for 15 mins in presence of [gamma-32P]ATP
[2] = Half life in rat plasma at 1 uM by LC-MS/MS analysis; assay type: ADME, cell-free
Method in brief: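 Pooled heparinized rat plasma incubated with 1 μM compound at 37 °C, sampled at 0, 5, 15, 30, 60 and 120 min. Reaction stopped with 5 volumes cold acetonitrile containing internal standard. Remaining compound quantified by LC-MS/MS. Half-life given as mean of two experiments.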

[3] = target: Epidermal growth factor receptor (Homo sapiens, UniProt P00533); experiment: Inhibition of EGFR (unknown origin) incubated for 15 mins in presence of [gamma-32P]ATP; details: read-out: IC50
Chain of Epidermal growth factor receptor (P00533 whole entry): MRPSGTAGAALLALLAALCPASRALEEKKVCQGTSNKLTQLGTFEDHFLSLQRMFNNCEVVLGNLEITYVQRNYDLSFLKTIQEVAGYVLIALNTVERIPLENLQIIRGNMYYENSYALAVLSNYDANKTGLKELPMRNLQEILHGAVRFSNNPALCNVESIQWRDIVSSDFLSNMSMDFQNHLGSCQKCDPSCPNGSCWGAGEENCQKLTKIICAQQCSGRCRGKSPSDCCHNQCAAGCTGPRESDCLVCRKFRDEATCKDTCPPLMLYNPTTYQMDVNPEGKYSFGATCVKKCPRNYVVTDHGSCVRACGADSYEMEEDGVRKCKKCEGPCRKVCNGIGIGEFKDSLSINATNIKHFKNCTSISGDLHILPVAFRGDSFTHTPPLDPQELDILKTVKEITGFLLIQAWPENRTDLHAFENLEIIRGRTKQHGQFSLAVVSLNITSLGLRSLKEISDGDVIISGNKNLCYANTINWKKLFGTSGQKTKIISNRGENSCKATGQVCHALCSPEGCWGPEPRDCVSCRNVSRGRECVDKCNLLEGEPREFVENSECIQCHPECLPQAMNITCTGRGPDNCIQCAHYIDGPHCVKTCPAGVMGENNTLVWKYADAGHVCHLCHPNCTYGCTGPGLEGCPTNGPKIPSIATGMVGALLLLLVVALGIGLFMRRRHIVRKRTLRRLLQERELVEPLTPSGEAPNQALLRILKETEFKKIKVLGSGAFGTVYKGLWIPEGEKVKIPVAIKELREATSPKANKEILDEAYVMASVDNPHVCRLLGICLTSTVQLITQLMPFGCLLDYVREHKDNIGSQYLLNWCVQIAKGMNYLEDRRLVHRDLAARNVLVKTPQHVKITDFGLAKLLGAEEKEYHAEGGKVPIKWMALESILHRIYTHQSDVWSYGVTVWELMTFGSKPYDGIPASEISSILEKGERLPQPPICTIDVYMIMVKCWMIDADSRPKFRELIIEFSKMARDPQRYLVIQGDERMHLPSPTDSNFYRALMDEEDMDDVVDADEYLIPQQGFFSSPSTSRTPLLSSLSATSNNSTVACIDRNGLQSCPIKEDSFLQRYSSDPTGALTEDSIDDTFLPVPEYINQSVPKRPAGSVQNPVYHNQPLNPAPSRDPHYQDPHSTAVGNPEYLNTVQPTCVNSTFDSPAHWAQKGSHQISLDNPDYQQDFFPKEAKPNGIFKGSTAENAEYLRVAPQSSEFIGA
Method in brief: (§1)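 Purified recombinant kinase assayed with 100 μM ATP. Values averaged from at least two independent determinations.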

[4] = target: Phosphatidylinositol 4-phosphate 3-kinase C2 domain-containing subunit beta (Homo sapiens) (UniProt O00750); experiment: Inhibition of PI3K-C2beta (unknown origin) at 5 uM relative to control
[5] = target: Dual specificity tyrosine-phosphorylation-regulated kinase 1B (Homo sapiens, UniProt Q9Y463); experiment: Inhibition of full length recombinant human GST-tagged DYRK1B expressed in insect cells using KKISGRLSPIMTEQ-NH2 as substrate incubated for 15 mins in presence of [gamma-32P]ATP
Chain of Dual specificity tyrosine-phosphorylation-regulated kinase 1B (Q9Y463 whole entry): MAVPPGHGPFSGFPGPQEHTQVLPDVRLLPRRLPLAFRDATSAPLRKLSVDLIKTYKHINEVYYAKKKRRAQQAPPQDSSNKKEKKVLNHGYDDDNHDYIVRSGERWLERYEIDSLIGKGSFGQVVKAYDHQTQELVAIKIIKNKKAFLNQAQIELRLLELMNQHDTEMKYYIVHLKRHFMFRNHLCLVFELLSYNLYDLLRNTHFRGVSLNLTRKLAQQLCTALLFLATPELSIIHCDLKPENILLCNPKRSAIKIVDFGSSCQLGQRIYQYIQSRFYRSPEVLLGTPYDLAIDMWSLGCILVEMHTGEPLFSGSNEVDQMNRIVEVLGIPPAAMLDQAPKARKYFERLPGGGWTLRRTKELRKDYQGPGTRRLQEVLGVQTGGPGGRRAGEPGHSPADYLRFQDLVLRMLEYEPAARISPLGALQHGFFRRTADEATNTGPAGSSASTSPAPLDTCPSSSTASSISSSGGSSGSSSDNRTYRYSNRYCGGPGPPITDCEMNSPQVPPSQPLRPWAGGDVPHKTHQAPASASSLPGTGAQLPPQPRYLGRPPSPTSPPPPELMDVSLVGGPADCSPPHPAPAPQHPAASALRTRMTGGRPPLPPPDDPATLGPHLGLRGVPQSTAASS

[6] = target: T2, Dual specificity tyrosine-phosphorylation-regulated kinase 2 (Homo sapiens, UniProt Q92630); experiment: Inhibition of recombinant human N-terminal GST-tagged DYRK2 expressed in Escherichia coli BL21(DE3) cells using KKISGRLSPIMTEQ-NH2 as substrate incubated for 15 mins in presence of [gamma-32P]ATP; details: read-out: IC50
T2 sequence (Q92630 whole entry): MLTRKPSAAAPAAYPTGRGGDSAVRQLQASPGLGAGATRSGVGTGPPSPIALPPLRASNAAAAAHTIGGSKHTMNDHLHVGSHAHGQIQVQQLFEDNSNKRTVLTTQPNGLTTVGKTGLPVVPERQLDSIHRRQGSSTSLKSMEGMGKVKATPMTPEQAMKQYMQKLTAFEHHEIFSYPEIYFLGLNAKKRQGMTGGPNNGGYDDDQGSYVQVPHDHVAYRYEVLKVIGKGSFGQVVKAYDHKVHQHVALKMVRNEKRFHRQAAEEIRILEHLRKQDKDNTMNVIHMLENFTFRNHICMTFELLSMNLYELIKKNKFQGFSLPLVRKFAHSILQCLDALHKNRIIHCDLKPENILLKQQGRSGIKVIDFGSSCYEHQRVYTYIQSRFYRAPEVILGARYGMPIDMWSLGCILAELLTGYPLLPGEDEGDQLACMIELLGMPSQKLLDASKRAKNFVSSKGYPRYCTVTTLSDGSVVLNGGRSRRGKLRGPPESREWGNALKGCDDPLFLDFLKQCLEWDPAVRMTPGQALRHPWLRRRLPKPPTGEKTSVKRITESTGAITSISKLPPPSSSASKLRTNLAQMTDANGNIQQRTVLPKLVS
Method in brief: (§2)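 Purified recombinant kinase with 100 µM ATP. IC50 values are averages of at least two independent determinations.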

[7] = target: Protein kinase C beta type (Homo sapiens, UniProt P05771); experiment: Inhibition of PKCbeta (unknown origin) incubated for 15 mins in presence of [gamma-32P]ATP; method in brief: as §1
Chain of Protein kinase C beta type (P05771 whole entry): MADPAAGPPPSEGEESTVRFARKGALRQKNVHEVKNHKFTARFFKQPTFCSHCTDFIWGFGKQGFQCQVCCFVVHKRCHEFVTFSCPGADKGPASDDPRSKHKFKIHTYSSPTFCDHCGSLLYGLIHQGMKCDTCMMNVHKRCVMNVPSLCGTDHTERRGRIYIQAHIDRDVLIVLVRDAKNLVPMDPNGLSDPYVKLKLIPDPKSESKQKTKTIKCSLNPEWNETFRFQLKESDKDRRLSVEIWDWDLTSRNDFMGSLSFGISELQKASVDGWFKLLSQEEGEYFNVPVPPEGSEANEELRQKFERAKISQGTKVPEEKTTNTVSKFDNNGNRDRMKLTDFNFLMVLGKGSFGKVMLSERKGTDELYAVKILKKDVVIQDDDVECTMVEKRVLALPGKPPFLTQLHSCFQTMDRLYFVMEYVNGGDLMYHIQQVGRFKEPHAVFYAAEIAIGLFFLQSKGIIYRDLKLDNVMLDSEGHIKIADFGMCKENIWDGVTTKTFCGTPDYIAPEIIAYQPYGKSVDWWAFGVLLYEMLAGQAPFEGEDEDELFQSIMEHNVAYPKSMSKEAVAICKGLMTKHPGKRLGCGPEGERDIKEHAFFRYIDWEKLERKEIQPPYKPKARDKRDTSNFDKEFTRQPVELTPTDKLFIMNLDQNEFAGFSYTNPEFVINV

[8] = target: T1, Dual specificity tyrosine-phosphorylation-regulated kinase 1A; experiment: Inhibition of tetracycline-inducible EGFP-DYRK1A (unknown origin) expressed in HEK293 cells coexpressing full length human EGFP-tau protein assessed as reduction in tau-Thr212 phosphorylation incubated overnight by immunoblotting assay
[9] = target: Casein kinase II (Homo sapiens, UniProt P19784+P67870+P68400); experiment: Inhibition of CK2 (unknown origin) using RRRDDDSDDD-NH2 as susbtrate incubated for 15 mins in presence of [gamma-32P]ATP; assay type: protein-complex assay
Chain of Casein kinase II (P67870 whole entry, canonical isoform): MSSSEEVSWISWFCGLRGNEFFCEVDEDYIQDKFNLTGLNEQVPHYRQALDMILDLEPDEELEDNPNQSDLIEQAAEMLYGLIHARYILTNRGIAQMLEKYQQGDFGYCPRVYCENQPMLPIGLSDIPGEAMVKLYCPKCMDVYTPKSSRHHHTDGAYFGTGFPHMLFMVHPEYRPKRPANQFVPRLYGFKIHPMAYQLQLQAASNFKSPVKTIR
Chain of Casein kinase II (P68400 whole entry, canonical isoform): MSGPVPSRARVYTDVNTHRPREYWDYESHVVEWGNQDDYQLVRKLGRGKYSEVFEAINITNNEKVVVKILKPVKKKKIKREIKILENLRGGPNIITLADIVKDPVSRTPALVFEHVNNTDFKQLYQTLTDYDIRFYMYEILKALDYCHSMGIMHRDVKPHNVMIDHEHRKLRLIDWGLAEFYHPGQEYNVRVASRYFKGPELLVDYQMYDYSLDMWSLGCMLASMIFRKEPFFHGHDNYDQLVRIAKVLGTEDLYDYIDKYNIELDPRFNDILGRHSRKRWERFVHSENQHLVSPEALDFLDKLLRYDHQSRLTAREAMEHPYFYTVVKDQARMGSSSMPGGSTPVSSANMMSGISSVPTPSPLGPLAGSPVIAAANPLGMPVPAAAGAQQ
Chain of Casein kinase II (P19784 whole entry, canonical isoform): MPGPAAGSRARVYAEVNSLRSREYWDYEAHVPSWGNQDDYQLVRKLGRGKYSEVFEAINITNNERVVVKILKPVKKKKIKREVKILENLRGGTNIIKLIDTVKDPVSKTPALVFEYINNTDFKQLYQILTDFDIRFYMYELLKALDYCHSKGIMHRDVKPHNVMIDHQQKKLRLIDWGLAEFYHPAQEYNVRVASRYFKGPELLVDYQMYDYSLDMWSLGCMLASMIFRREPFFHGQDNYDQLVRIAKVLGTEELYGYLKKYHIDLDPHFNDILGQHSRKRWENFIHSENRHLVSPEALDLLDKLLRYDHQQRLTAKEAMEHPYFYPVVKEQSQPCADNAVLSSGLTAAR

[10] = target: T3, Phosphatidylinositol 4,5-bisphosphate 3-kinase catalytic subunit alpha isoform (Homo sapiens, UniProt P42336); experiment: Inhibition of PI3K p110alpha (unknown origin) at 5 uM relative to control
T3 sequence (P42336 whole entry, the tested form may be a part, canonical isoform): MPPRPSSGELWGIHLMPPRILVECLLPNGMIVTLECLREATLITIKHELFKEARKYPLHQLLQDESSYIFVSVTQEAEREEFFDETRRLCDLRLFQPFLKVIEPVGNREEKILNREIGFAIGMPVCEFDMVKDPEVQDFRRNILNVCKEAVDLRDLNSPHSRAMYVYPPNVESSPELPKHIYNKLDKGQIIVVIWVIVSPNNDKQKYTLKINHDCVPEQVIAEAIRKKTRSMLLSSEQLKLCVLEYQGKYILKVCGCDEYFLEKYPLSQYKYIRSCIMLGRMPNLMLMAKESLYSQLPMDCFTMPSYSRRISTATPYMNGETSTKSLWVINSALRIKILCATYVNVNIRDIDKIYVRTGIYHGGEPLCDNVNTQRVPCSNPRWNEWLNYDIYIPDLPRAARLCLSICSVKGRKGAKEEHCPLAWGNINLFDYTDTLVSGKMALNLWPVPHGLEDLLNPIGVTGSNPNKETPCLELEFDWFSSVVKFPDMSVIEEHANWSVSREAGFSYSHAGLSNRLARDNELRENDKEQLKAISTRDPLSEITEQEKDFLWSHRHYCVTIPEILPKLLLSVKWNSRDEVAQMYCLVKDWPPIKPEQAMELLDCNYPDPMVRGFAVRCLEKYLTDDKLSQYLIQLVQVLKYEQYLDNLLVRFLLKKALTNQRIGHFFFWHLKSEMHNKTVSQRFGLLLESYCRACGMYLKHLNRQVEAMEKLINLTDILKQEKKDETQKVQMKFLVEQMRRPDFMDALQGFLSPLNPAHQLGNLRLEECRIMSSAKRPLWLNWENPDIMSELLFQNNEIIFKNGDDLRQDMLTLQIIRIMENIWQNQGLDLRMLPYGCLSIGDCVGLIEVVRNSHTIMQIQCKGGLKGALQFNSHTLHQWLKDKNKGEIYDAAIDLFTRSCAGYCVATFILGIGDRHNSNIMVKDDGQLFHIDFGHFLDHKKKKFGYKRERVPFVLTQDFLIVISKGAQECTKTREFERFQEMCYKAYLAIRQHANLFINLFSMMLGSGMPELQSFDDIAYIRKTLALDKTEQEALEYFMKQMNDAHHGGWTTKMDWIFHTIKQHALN

[11] = target: Dual specificity protein kinase CLK1 (Homo sapiens, UniProt P49759); experiment: Inhibition of recombinant human GST-tagged CLK1 catalytic domain (129 to 484 residues) expressed in Escherichia coli using GRSRSRSRSRSRSRSR as substrate incubated for 15 mins in presence of [gamma-32P]ATP; method in brief: as §2
Chain of Dual specificity protein kinase CLK1 (P49759 whole entry, the tested form may be a part, canonical isoform): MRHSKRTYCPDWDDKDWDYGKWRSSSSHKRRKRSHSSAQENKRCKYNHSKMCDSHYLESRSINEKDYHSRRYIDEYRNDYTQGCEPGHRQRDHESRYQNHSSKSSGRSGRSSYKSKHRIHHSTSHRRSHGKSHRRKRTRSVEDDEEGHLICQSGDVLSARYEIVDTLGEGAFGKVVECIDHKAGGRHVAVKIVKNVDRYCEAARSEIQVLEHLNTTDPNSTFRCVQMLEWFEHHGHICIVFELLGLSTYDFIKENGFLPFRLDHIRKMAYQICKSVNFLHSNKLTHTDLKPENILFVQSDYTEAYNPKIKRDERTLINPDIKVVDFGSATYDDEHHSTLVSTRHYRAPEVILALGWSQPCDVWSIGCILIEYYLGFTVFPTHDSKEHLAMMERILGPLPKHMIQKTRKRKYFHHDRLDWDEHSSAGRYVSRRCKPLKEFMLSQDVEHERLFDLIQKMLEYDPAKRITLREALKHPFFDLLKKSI

[12] = target: T3, Phosphatidylinositol 4,5-bisphosphate 3-kinase catalytic subunit alpha isoform; experiment: Inhibition of PI3K p110alpha (unknown origin)
[13] = target: Phosphatidylinositol 4,5-bisphosphate 3-kinase catalytic subunit gamma isoform (Homo sapiens, UniProt P48736); experiment: Inhibition of PI3K p110gamma (unknown origin) at 1 uM relative to control
Method in brief: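 Single-point screen at 1 μM compound. Percent inhibition is the mean of two separate measurements, each run in duplicate.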

[14] = Growth inhibition of human U87MG cells after 4 days by MTT assay; assay type: functional, cell-based, U-87MG ATCC; details: U-87 MG, 96 h
[15] = target: Serine/threonine-protein kinase haspin (Homo sapiens, UniProt Q8TF76); experiment: Inhibition of Haspin (unknown origin)
Method in brief: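 Calculated from means of duplicates differing by less than 7%.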

[16] = target: Phosphatidylinositol 4,5-bisphosphate 3-kinase catalytic subunit delta isoform (Homo sapiens, UniProt O00329); experiment: Inhibition of PI3K p110delta (unknown origin)
[17] = target: Dual specificity protein kinase CLK4 (Homo sapiens, UniProt Q9HAZ1); experiment: Inhibition of full length recombinant human GST-tagged CLK4 expressed in baculovirus expression system by lantha screen kinase binding assay
Method in brief: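 LanthaScreen binding format: test compound competes with an Alexa Fluor-conjugated tracer for the ATP site. IC50 derived from this displacement, not from peptide phosphorylation.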

| IC50 [1] [nM] | half-life at 1 µM [2] [h] | IC50 [3] [nM] | inhibition [4] [%] | IC50 [5] [nM] | IC50 [6] [nM] | IC50 [7] | IC50 [8] [nM] | IC50 [9] [nM] | inhibition [10] [%] | IC50 [11] [nM] | IC50 [12] [nM] | inhibition [13] [%] | IC50 [15] [nM] | IC50 [16] [nM] | IC50 ([7]; read-out: IC50) [nM] | IC50 [17] [nM] | SMILES | IC50 [14] [nM] |
| --- | --- | --- | --- | --- | --- | --- | --- | --- | --- | --- | --- | --- | --- | --- | --- | --- | --- | --- |
| 130 | 3.1 | > 10000 | 13 | 1050 | 60 | Not Active | 200 | > 10000 | 90 | > 10000 |  |  |  |  |  |  | O=C1OCC/C1=C\c1ccc2ncsc2c1 |  |
| 170 | > 2 | > 10000 | 8 | 2640 | 430 | Not Active | 2100 | > 10000 | 84 | > 10000 | 650 |  |  |  |  |  | CC1C/C(=C\c2ccc3c(c2)CCO3)C(=O)O1 (configuration not stated) |  |
| 20 |  | > 10000 |  | 60 | 60 |  | 1400 | 40 |  | 200 | 2.6 | 97 | 259 | 16.1 | > 10000 | 17.8 | O=C1NC(=S)S/C1=C\c1ccc2ncccc2c1 | 200 |
| 40 | 1.68 | > 10000 |  | 70 | 200 |  | 2100 | 60 |  | 100 | 2.2 | 97 | 255 | 12.4 | 9200 | 31.8 | O=C1NC(=S)S/C1=C\c1ccc2ncsc2c1 | 560 |
